Measured values published in ChEMBL document CHEMBL1156961, “Inhibition of Escherichia coli glycosyltransferase MurG and Mycobacterium tuberculosis Gal transferase by uridine-linked transition state mimics” (Bioorg Med Chem, 2010).
The source made the active and inactive calls. The rule behind the calls is not given here.

Experiments:
[1] = biological target: T1, Galactofuranosyltransferase GlfT2 (Mycobacterium tuberculosis) (UniProt O53585); experiment: Inhibition of Mycobacterium tuberculosis GlfT2 assessed as incorporation of [14C]Gal at 1 mM by scintillation counting
T1 sequence (whole entry): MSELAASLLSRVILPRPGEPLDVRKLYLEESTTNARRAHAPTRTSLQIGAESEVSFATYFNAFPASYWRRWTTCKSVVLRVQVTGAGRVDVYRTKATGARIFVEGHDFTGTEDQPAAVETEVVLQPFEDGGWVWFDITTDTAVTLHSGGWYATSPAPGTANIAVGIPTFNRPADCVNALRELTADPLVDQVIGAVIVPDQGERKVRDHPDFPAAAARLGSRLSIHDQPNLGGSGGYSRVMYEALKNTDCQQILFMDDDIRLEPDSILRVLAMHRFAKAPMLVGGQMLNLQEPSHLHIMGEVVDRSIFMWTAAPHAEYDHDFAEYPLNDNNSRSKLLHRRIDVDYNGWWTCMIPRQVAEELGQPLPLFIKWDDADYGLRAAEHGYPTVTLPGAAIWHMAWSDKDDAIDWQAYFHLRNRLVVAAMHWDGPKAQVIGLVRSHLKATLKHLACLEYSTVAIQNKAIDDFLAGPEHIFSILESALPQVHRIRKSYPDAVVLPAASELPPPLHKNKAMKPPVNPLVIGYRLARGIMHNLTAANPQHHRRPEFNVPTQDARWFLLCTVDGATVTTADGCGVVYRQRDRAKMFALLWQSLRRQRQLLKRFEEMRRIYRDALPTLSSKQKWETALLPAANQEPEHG

Escherichia coli [2] = experiment: Inhibition of Escherichia coli recombinant C terminal His-tagged MurG expressed in Escherichia coli C43 assessed as inhibition of […] labelled lipid intermediate 2 formation at 1 mM over 15 mins by scintillation counting
Pseudomonas putida = experiment: Antibacterial activity against Pseudomonas putida ATCC 33015 at 100 ug/ml after 24 hrs; assay type: functional, organism-based
Procedure, shortened: (§1)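 LB broth culture grown overnight at 37 °C from a single colony, diluted to 2% in fresh LB and mixed 1:1 with sterile aqueous compound (200 μg/ml or 1 mg/ml solution) or water. Incubated at 37 °C, growth followed by OD595 at 3, 6 and 24 h.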

Bacillus subtilis = experiment: Antibacterial activity against Bacillus subtilis W23 at 100 ug/ml after 24 hrs; assay type: functional, organism-based; procedure, shortened: as §1
Escherichia coli [3] = experiment: Antibacterial activity against Escherichia coli BL21 at 100 ug/ml after 24 hrs; assay type: functional, organism-based; procedure, shortened: as §1
[4] = Inhibition of Escherichia coli recombinant C terminal His-tagged MurG expressed in Escherichia coli C43 assessed as inhibition of [3H]UDPGlc labelled lipid intermediate 2 formation over 15 mins by scintillation counting

Row | SMILES | inhibition [1] | further results
1 | COC(=O)[C@H]1[C@@H](c2ccccc2OC)N[C@@](C)(C(=O)N2CCC[C@H]2C(=O)NC[C@H]2O[C@@H](n3ccc(=O)[nH]c3=O)[C@H](O)[C@@H]2O)[C@@H]1C(=O)OC (mixture of isomers) | 0% | 
2 | COC(=O)[C@@H]1[C@H]2C(=O)N(CC(=O)NC[C@H]3O[C@@H](n4ccc(=O)[nH]c4=O)[C@H](O)[C@@H]3O)C(=O)[C@@H]2N[C@@H]1c1ccccc1OC | 0% | inhibition (Escherichia coli [2]): 22%
3 | COc1ccccc1[C@H]1N[C@@](C)(C(=O)NCC(=O)NC[C@H]2O[C@@H](n3ccc(=O)[nH]c3=O)[C@H](O)[C@@H]2O)[C@H]2C(=O)N(c3ccccc3)C(=O)[C@@H]12 (mixture of isomers) | 0% | Activity (Pseudomonas putida): inactive; Activity (Bacillus subtilis): inactive; Activity (Escherichia coli [3]): inactive
4 | COC(=O)[C@@H]1[C@@H]2C(=O)N(CC(=O)NC[C@H]3O[C@@H](n4ccc(=O)[nH]c4=O)[C@H](O)[C@@H]3O)C(=O)[C@@H]2N[C@@H]1c1ccccc1 | 80% | inhibition (Escherichia coli [2]): 0%
5 | COc1ccccc1[C@H]1N[C@@](C)(COC(=O)CCC(=O)OC[C@H]2O[C@@H](n3ccc(=O)[nH]c3=O)[C@H](O)[C@@H]2O)[C@H]2C(=O)N(c3ccccc3)C(=O)[C@@H]12 (mixture of isomers) | 0% | 
6 | COc1cccc([C@H]2N[C@@](C)(C(=O)NCC(=O)NC[C@H]3O[C@@H](n4ccc(=O)[nH]c4=O)[C@H](O)[C@@H]3O)[C@H]3C(=O)N(c4ccccc4)C(=O)[C@@H]23)c1OC | 0% | 
7 | COC(=O)[C@H]1[C@@H](c2ccccc2OC)N[C@@](C)(C(=O)NCC(=O)NC[C@H]2O[C@@H](n3ccc(=O)[nH]c3=O)[C@H](O)[C@@H]2O)[C@@H]1C(=O)OC (mixture of isomers) | 0% | IC50 [4]: > 5 mM
8 | COC(=O)[C@H]1[C@@H](c2ccccc2OC)N[C@@](C)(C(=O)N2CCC[C@H]2C(=O)NC[C@H]2O[C@@H](n3ccc(=O)[nH]c3=O)[C@H](O)[C@@H]2O)[C@H]1C(=O)OC | 0% | 
9 | COC(=O)[C@@H]1[C@@H]2C(=O)N(CC(=O)NC[C@H]3O[C@@H](n4ccc(=O)[nH]c4=O)[C@H](O)[C@@H]3O)C(=O)[C@@H]2N[C@@H]1c1ccccc1OC | 0% | inhibition (Escherichia coli [2]): 0%
10 | COc1ccccc1[C@H]1N[C@@](C)(C(=O)N2CCC[C@H]2C(=O)NC[C@H]2O[C@@H](n3ccc(=O)[nH]c3=O)[C@H](O)[C@@H]2O)[C@H]2C(=O)NC(=O)[C@@H]12 |  | IC50 [4]: > 5 mM
11 | COc1ccccc1[C@H]1N[C@@](C)(COC(=O)CC(=O)OC[C@H]2O[C@@H](n3ccc(=O)[nH]c3=O)[C@H](O)[C@@H]2O)[C@H]2C(=O)N(c3ccccc3)C(=O)[C@@H]12 | 0% | 
12 | COC(=O)[C@@H]1[C@@H]2C(=O)N(CC(=O)NC[C@H]3O[C@@H](n4ccc(=O)[nH]c4=O)[C@H](O)[C@@H]3O)C(=O)[C@@H]2N[C@@H]1c1cccc(OC)c1OC |  | inhibition (Escherichia coli [2]): 0%
13 | COC(=O)[C@@H]1[C@@H]2C(=O)N(CC(=O)NC[C@H]3O[C@@H](n4ccc(=O)[nH]c4=O)[C@H](O)[C@@H]3O)C(=O)[C@@H]2N[C@@H]1c1ccc(OC)c(OC)c1 | 0% | IC50 [4]: 4 mM
14 | C[C@@]1(C(=O)NCC(=O)NC[C@H]2O[C@@H](n3ccc(=O)[nH]c3=O)[C@H](O)[C@@H]2O)N[C@H]([C@H](O)CO)[C@@H]2C(=O)N(c3ccccc3)C(=O)[C@@H]21 | 0% | 
